T cruzi inh: inhibitors of intracellular T. cruzi growth, primary screen, luminescence, NIH3T3 host cells; T. cruzi beta-gal in NIH3T3, 90 h; inhibition, % (test concentration not listed); 300,000 compounds, 1.4% hits;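 active = mean inhibition across valid replicates above about 55%, limit read from the data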;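 also: signal also drops with host cell toxicity which is not excluded here; higher percent means less beta-gal luminescence so fewer parasites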
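System: mouse NIH/3T3 fibroblasts infected with β-gal-expressing T. cruzi Tulahuen C4 / Input: NIH/3T3 cells, 5,000 per well / Buffer or medium: Low-serum DMEM with 2% FBS / Probe or stimulus: 5000 reporter trypomastigotes per well / Schedule: ≥90 h infection period, 3 h prior cell attachment / Measured by: GalScreen luminescence, 60 min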
Bfl-1 A1 inh: caspase 3/7 activation in MEF A1-2A-BIM cells, primary screen, A1 inhibitor project, cell-based, luminescence, HTS; caspase activation, % (test concentration not listed); Caspase-Glo 3/7 luminescence, 3 h; percent of clofoctol response, vehicle zero; 330,000 compounds, 0.066% hits;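 active = over half of replicate activation scores above 10%, or exactly half above 10 with the replicate mean above 10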
KLF5 inh: KLF5 expression inhibitors, primary screen, DLD-1 cells, luminescence; AID 1700, 2009; inhibition, % at 5 µM; 290,000 compounds, 0.23% hits; DLD-1 KLF5 promoter-luciferase reporter;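 active = inhibition above a per-plate limit of that plate's mean compound inhibition plus 3 SD, cut at about 60% in these data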;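 also: higher means less KLF5 promoter-driven luciferase light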
HIF activator: HIF pathway transcriptional activators, primary screen, cell-based, U2OS HRE-luciferase, luminescence | U2OS HRE-luciferase reporter; normalized: DMSO 0%, desferrioxamine 100% | activation, % at 7.5 µM (by protocol) | 300,000 compounds, 0.32% hits;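 active = mean activation of at least 10% of the iron chelator positive control signal, with at least half of replicates also reaching 10%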
Beta apoptosis: inhibitors of cytokine-induced beta cell apoptosis, primary screen, luminescence; 300,000 compounds, 0.8% hits; protection from apoptosis, % (no concentration beside the values); INS-1E cytokine-induced death, ATP luminescence, 48 h; percent of positive-control rescue, neutral wells zero;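 active = Every replicate reaches about 75%, or at least half do and their mean reaches it too, limit read from the data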;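 also: higher means more ATP so stronger rescue from cytokine killing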
Each line names hits and unclear results; the compound was inactive in the other large screens. An excerpt weighted towards active compounds, which were near 2.3% of everything screened.

NC(N)=N/N=C/c1ccc(Cl)cc1Cl	T cruzi inh 62.0
NC(N)=N/N=C/c1ccc(Cl)c(Cl)c1	none
O=C(NC1CCCN(Cc2ccc(Cl)cc2)C1)c1cnc2ccccn2c1=O (centres undefined)	none
COc1ccccc1CN1CCN(Cc2nc(Cc3ccccc3)no2)CC1	T cruzi inh 63
Cc1ccc(S(=O)(=O)Cn2nnnc2C(C(C)C)N2CCC(C(N)=O)CC2)cc1 (centres undefined)	none
O=c1[nH]c(Sc2ccc([N+](=O)[O-])cc2[N+](=O)[O-])nc2ccccc12	T cruzi inh 61 (no result: KLF5 inh)
COc1ccc(OC)c(Nc2nc(NCCO)c3ccccc3n2)c1	T cruzi inh 56
CN(C)CC(C)(C)CN=Cc1c(O)[nH]c2ccccc12	T cruzi inh 61
COc1cnc(-c2ccccn2)nc1NC(C)C	T cruzi inh 76.9, HIF activator 177.7
COc1cc(CN2CCC(C(=O)N3CCN(c4ccccc4F)CC3)CC2)cc(OC)c1O	none (no result: Bfl-1 A1 inh)
CC1=CC(C)(C)Nc2ccc(OS(=O)(=O)c3ccc(C)cc3)cc21	none
CCOc1cc(CNCCc2ccc(S(N)(=O)=O)cc2)ccc1OCc1ccc(Cl)cc1	Beta apoptosis 105
CNC(=O)C1(C(F)(F)F)C/C(=C\CCO)CCCO1 (centres undefined)	none
CC1CCN(C(=O)c2ccccc2SCC(=O)NCC2CCCCC2)CC1	none (no result: KLF5 inh)
O=C(CSc1nc2ccccc2c(=O)[nH]1)Nc1ccc([N+](=O)[O-])cc1	none (no result: T cruzi inh, KLF5 inh, HIF activator)
COc1cccc(NC(=O)c2ccccc2)c1	none (no result: T cruzi inh, KLF5 inh, HIF activator)
COc1cccc(OCCNC(=O)c2cccc(OC)c2)c1	none
COc1cc2nc(Nc3ccc(C)c(C)c3)nc(N)c2cc1OC	T cruzi inh 56
Cc1c(C(=O)N(C)C2CCCCC2)sc2ncnc(N3CCN(c4ccccc4)CC3)c12	none
Cc1cc(C(=O)N/N=C/c2cc(Br)ccc2OC(=O)c2ccc(Br)cc2)n[nH]1	Beta apoptosis 91
CCOC(=O)c1cc(C#N)c(N2CCCC2)nc1-c1ccccc1	none
CCOc1ccc(C(=O)c2ccc([N+](=O)[O-])cc2Cl)cc1	T cruzi inh 60
OC(COc1ccc(CNCCc2ccc(C(F)(F)F)cc2)cc1)CN1CCCCC1 (centres undefined)	T cruzi inh 59
CN(Cc1ccccc1)Cc1c[nH]c2ccccc12	T cruzi inh 55
Cc1cc(CN(C)C(=O)C2CCC(=O)N(CCc3cccc(F)c3)C2)on1 (centres undefined)	none
COc1ccc2c(c1)NC(C)(C)C=C2C	T cruzi inh 66
CCCCC(=O)NC(c1ccc([N+](=O)[O-])cc1)c1c(O)ccc2ccccc12 (centres undefined)	none
Nn1cnnc1SCC(=O)Nc1ccc(C2CCCCC2)cc1	none
Cc1ccn2cc(-c3ccc(O)c(O)c3)nc2c1	HIF activator 30
CCOc1ccc(CNCCc2ccc(S(N)(=O)=O)cc2)cc1	none (no result: Beta apoptosis)
O=C(NC(c1ccc(Cl)cc1)c1c(O)ccc2ccccc12)c1ccccc1 (centres undefined)	Beta apoptosis 98.3 (no result: T cruzi inh, HIF activator)
COc1cc2nc(N(C)C)nc(N)c2cc1OC	T cruzi inh 63
CCCC(C)NC(=O)Cc1ccccc1 (centres undefined)	none
Cc1cc2oc(=O)cc(CNc3ccccc3F)c2cc1O	T cruzi inh 58.6
COc1ccc2[nH]c(C)c(CCN(Cc3cccs3)C(=S)Nc3ccccc3)c2c1	T cruzi inh 58
O=C(CSc1nnc(Cc2ccccc2)o1)N1CCCc2ccccc21	none
Cc1cccc(N=Nc2ccc(O)c3ncccc23)c1	Beta apoptosis 88
O=C(NCc1cccnc1)c1ccc(Cl)c(Cl)c1	none
Cc1ccc(C(=O)Nc2cccc(C(F)(F)F)c2)cc1NC(=O)c1c[nH]c2cc(C(F)(F)F)ccc2c1=O	none (no result: T cruzi inh, KLF5 inh, HIF activator)

Compound activity deposited in PubChem by several laboratories.
